Assay outcomes deposited in PubChem BioAssay by several laboratories.
RBBP9 inhibitor: blocks human serine hydrolase RBBP9 | hit rate 0.2% among 220,000 | O75884 | inhibition, % at 7.94 µM | recombinant RBBP9, FP-Rh probe fluorescence polarization;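 active = inhibition above the campaign mean of all tested compounds plus 3 SD, cut at about 14% in these data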
Target sequence (O75884 whole entry, looked up): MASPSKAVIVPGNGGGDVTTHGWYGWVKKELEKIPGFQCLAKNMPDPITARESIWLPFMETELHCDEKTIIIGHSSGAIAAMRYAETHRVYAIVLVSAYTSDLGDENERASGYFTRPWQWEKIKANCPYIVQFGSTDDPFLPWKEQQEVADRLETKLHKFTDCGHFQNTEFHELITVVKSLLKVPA
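Test system: recombinant human RBBP9. Quantity: 2.5 µM RBBP9 dispensing solution, before mixing. Detection: FP readout at 525/598 nm. Reagent: Serine-hydrolase probe FP-Rh, 375 nM pre-mixing. Measure: % inhibition. Control set: DMSO-treated enzyme wells and wells lacking RBBP9. Buffer or medium: Tris-NaCl-Pluronic buffer, pH 8.0. Times: preincubation 30 min plus labeling 45 min at 25 °C.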
Runt-CBFb FRET: Runt domain-CBFb interaction inhibition. Cerulean-Runt/Venus-CBFb FRET ratio 530/480, 1 h. inhibition, % at 20 µM. hit rate 0.46% among 220,000. AID 1496;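 active = inhibition over about 50% at 20 µM in the single-dose screen, limit read from the data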
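Assay system: Cerulean-tagged RUNX1 Runt domain (FRET donor) fusion protein / Amount: 100 nM each of Venus-CBFb and Cerulean-Runt domain / Medium: Tris buffer pH 7.5 with salts and BSA / Also added: Venus-CBFb 100 nM / Schedule: 1 h complex formation plus 1 h compound treatment, room temperature / Signal: FRET fluorescence / Read-out: loss of energy transfer signal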
RanGTP-Imp inh: inhibitors of RanGTP-importin-beta interaction, primary screen, biochemical, FRET, CFP-Ran, YFP-importin-beta, homogeneous | cell-free CFP-Ran/YFP-importin-beta FRET ratio | inhibition, % (no concentration beside the values) | hit rate 1.1% among 300,000 | AID 2216;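 active = more than half of the replicate wells show a fall in the fluorescence ratio signal beyond about 16%, limit read from the data, passing the limit was not always enough; inconclusive = exactly half of the replicate wells pass the set limit; inactive = fewer than half of replicates pass the limit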
M18AAP inhibitor: PfM18AAP enzyme inhibition; recombinant PfM18AAP, H-Glu-NHMec fluorogenic cleavage; inhibition, % at 7.35 µM; hit rate 1.2% among 290,000; AID 1822;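 active = inhibition above the campaign mean inhibition over all tested compounds plus 3 SD, cut at about 28% in these data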
Runt-SMMHC FRET: Runt domain-CBFb-SMMHC interaction inhibition | Q01196+Q13951 | Cerulean-Runt/Venus-CBFb-SMMHC FRET ratio 530/480, 1 h | inhibition, % at 20 µM | hit rate 0.74% among 220,000 | AID 1434;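 active = mean inhibition across duplicate retests at 20 µM reaching about 50%, limit read from the data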;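 note: inhibitors lower the FRET ratio by blocking Runt binding to CBFb-SMMHC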
Hck Nef HTS: inhibitors of human Hck kinase activated by Nef; Recombinant Hck-YEEI plus Nef, Z-Lyte FRET kinase assay; inhibition, % at 20 µM; hit rate 0.68% among 220,000; AID 463187;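 active = Hck-Nef kinase inhibition above about 50%, limit read from the data; inactive = inhibition below that limit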
Hits are given with their value; i = inactive; ? = inconclusive; nt = no result given. Rows were chosen to be rich in hits. Some 2.9% of all compounds tested hit in one or more screens of this group.

SMILES	RBBP9 inhibitor	Runt-CBFb FRET	RanGTP-Imp inh	M18AAP inhibitor	Runt-SMMHC FRET	Hck Nef HTS
Oc1ccccc1/C=N/NC(=S)NCCc1ccccc1	nt	nt	i	29.1	nt	nt
C=C1CCC[C@]2(C)C[C@H]3OC(=O)C(CNC(C)(CO)CO)[C@H]3CC12 (stereo partly specified)	nt	nt	i	i	nt	nt
C[C@H](NC(=O)[C@H]1N2C(=O)c3ccccc3C2SC1(C)C)C(=O)NCC1CCCO1 (stereo partly specified)	nt	nt	i	i	nt	nt
CC[n+]1c(C)sc2sc3ccccc3c21	i	i	i	60	i	i
Cc1ccc(-n2nc(C)c(NS(=O)(=O)c3ccccc3)c2C)cc1C	i	i	36	i	i	i
COc1ccc(-n2c(O)c(C=Nc3ccccc3)c3ccccc3c2=O)cc1	i	i	?	i	90	i
CCC[n+]1c(C)sc2c(OC)ccc(OC)c21	i	i	i	28.1	i	i
CCOC(=O)c1c(N)n(C2CC(C)(C)NC(C)(C)C2)c2nc3ccccc3nc12	i	i	?	i	93.9	i
COc1ccc(CNc2cc(C)nc3ccc(OC)cc23)cc1	nt	nt	i	i	nt	nt
CC(C)C(=O)N(Nc1nc2ccccc2s1)C(=O)C(C)C	i	i	i	i	i	i
O=C(NCCc1ccccc1)C1CCN(S(=O)(=O)c2cccc3nsnc23)CC1	i	i	i	i	i	i
CN1CCc2c(sc3c2C(=O)NC(c2ccccn2)N3)C1 (stereo unspecified)	i	99	133	i	65	i
CCCCCOC(=O)c1c(N)n(CCOC)c2nc3ccccc3nc12	i	i	i	i	114.5	i
O=[N+]([O-])c1ccc(N/N=C/c2cccc(O)c2)cc1	nt	nt	i	28.2	nt	nt
CCCCCC(=O)NNC(=S)NC(=O)c1ccc([N+](=O)[O-])cc1	i	i	i	31	i	i
CCOC(=O)c1cc(S(=O)(=O)N2CCCC2)cn1C	nt	nt	i	i	nt	nt
N#Cc1c2c(c(NCc3ccco3)n3c1nc1ccccc13)CCC2	i	i	i	i	nt	i
N#CCCN(Cc1ccccc1)C(=O)c1cccs1	i	i	i	i	i	i
Cn1c(C(=O)N2CCN(C(=O)c3ccco3)CC2)cc2c(=O)n3ccccc3nc21	i	i	i	i	i	i
CCCCS/C(N)=N/N=C/c1cc(C)ccc1O	i	i	i	29	i	i
Cc1c(CN2CCc3c([nH]c4ccccc34)C2CC(C)C)cnn1C (stereo unspecified)	i	i	34.6	i	i	i
CCCN1C2CCCC1CC(NC(=S)Nc1ccc(OC)cc1)C2 (stereo unspecified)	i	i	i	i	71.0	i
Cc1cccc2cc(C#N)c(SCC(=O)N3CCC(C)CC3)nc12	i	i	i	i	i	i
CCOc1ccccc1N(C)S(=O)(=O)c1ccc2c(c1)CCN2C(=O)CCC(=O)O	nt	nt	i	i	nt	nt
O=C(NCc1ccco1)c1cnn2c(C(F)(F)F)cc(-c3cccs3)nc12	i	i	?	i	52	i
SMILES	RBBP9 inhibitor	Runt-CBFb FRET	RanGTP-Imp inh	M18AAP inhibitor	Runt-SMMHC FRET	Hck Nef HTS
Cc1ccc2[nH]c(C(=O)NCCN3CCCC3)cc2c1	nt	nt	i	i	nt	nt
COc1ccc2nc(NCCNC(=S)NCCCN3CCOCC3)c(C#N)cc2c1	i	i	i	i	93	i
C=CCC1(/C=N/O)CCOC(C)(C)C1 (stereo unspecified)	i	i	i	i	i	i
COc1ccc(CN(C)C(=O)c2ccccc2Sc2ccccc2C#N)c(OC)c1	nt	nt	i	i	nt	nt
O=C(CSc1nc2cc([N+](=O)[O-])ccc2n1-c1ccccc1)NCc1ccc2c(c1)OCO2	i	i	i	37.7	i	i
CCN1CCc2c(sc(NC(=O)c3ccc(S(=O)(=O)N(C)c4ccccc4)cc3)c2C(=O)NC)C1	nt	nt	i	i	nt	nt
Cn1c2c(c(=O)n1-c1ccccc1)CSCC2	nt	nt	i	nt	nt	nt
Cc1cccc(OCc2nnc(SCC(=O)Nc3ncc(C)s3)o2)c1	i	i	i	31	i	i
CC(=O)[C@@H]1[C@@H]2C(=O)N(c3ccc(F)c(Cl)c3)C(=O)[C@@H]2C2c3ccccc3C=CN21 (stereo partly specified)	i	i	?	i	i	i
CCCSc1nc(N)c2c3c(sc2n1)CN(C)CC3	i	i	i	i	i	i
Cc1noc(C)c1C(=O)Nc1sc(C)c(-c2ccccc2)c1C#N	i	i	110	i	i	i
COCc1cc(C)nc(SCc2ccc([N+](=O)[O-])cc2)c1C#N	nt	nt	i	i	nt	nt
CC1=C(C#N)C(=O)N(C)C(C)(C)C1	i	i	i	i	i	i
N#Cc1c(N2C(=O)Nc3ccccc3N2O)sc2c1CCCC2	i	i	i	i	i	i
Cc1cc(NC(=O)NN2CCOCC2)nn1-c1c(Cl)cc(Cl)cc1Cl	i	i	i	i	i	i
CSc1nc(NCC(C)C)c2c3c(sc2n1)CN(C)CC3	i	i	16.9	i	i	i
Cc1cc(C)c2c(=O)n(CC(=O)Nc3cccc(F)c3)sc2n1	i	i	i	65.4	64.8	i
COc1cccc(-n2cnc3c(sc4nc(N5CCOCC5)c5c(c43)CCCC5)c2=O)c1	i	i	i	i	i	i
O=C(Nc1nc(-c2cccnc2)cs1)c1ccccc1[N+](=O)[O-]	i	i	18	i	i	i
COc1ccc(C)cc1S(=O)(=O)Nc1ccncc1	i	i	14	i	i	i
C=CCOc1c(Br)cc(C2C3=C(CCCC3=O)N(C)C3=C2C(=O)CCC3)cc1OCC	i	96	101	i	nt	53
CC(C)C1=CC2=CCC3C(C)(C(=O)O)CCCC3(C)C2CC1 (stereo unspecified) (tested in a mixture with another compound)	nt	nt	nt	i	nt	nt
C[C@H](NC(=O)[C@@H]1Cc2ccccc2CN1)C(=O)NCC1CCCO1 (stereo partly specified)	nt	nt	i	i	nt	nt
CC(=O)/C=C(\C)Nc1ccccc1O	i	i	i	29.0	i	i
Cn1c(SCC(=O)Nc2cc(Cl)cc(Cl)c2)nnc1-c1ccc2nonc2c1	i	i	i	i	i	i
O=C(NNC(=O)c1ccccc1O)c1ccc(Cl)c(S(=O)(=O)N2CCCCC2)c1	nt	nt	i	nt	nt	nt
CCN1CCS/C1=C/C=C/C1=[N+](CC)CCS1	i	140	i	i	120	i
O=c1c2ccccc2[nH]c2ccc(O)cc12	nt	nt	166	i	nt	nt
COC(=O)C1=CNC=C(C(=O)OC)C1c1ccc(Cl)cc1	i	i	i	i	82.6	i
